The values below come from ChEMBL document CHEMBL4665761, “Optimizing the Benefit/Risk of Acetyl-CoA Carboxylase Inhibitors through Liver Targeting” (J Med Chem, 2020).

Data set [1] can be described thus: Drug uptake in Wistar-Hannover rat liver at 30 mg/kg, po after 6 hrs by LC/MS-MS analysis. The format is ADME, organism-based. Conditions: read-out: Drug uptake; call rule not given here. An outline of the steps:
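Male Wistar-Hannover rats, n = 2 or 3, given an oral suspension in 0.5% methyl cellulose with 0.1% Tween 80; one compound was dosed as the HCl salt. Total plasma and liver concentrations were measured 6 h post-dose. Kp = liver/plasma total concentration. Kpu,u uses fu values from equilibrium dialysis.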

In data set [2] the test system is Rattus norvegicus. Description: Effect on triglyceride accumulation in Sprague-Dawley rat high fat dietary model at 3 mg/kg, po assessed as reduction in triglyceride level after 42 days by XPT clinical analyzer. The format is functional. The arrangement: scale not given: the % may be the effect or the level left. Conditions: time 42 day. An outline of the steps: (§1)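 High-fat-diet-fed Sprague-Dawley rats dosed orally for 42 days, with chow-fed and vehicle controls, n = 10 per group. Read-out is hepatic triglyceride, reported as mean ± SEM.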

The test system of data set [3] is Rattus norvegicus. Description: Effect on triglyceride accumulation in Sprague-Dawley rat high fat dietary model at 1 mg/kg, po assessed as reduction in triglyceride level after 42 days by XPT clinical analyzer. The format is functional. Further details: scale not given: the % may be the effect or the level left. Conditions: time 42 day. The essentials: as §1
Data set [4] in a line: Inhibition of DNL in Sprague-Dawley rat assessed as reduction in DNL level in liver at 300 mg/kg, po pretreated with one hr followed by [14C]-acetate treatment and measured after 1 hr relative to control. The format is functional. The essentials:
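Sprague-Dawley rats given single oral doses of 0.03–300 mg/kg in 0.5% methyl cellulose vehicle, n = 16 per dose. Read-out is incorporation of 14C-acetate into lipids in liver, bone marrow and lung, measured at 2 h post-dose relative to vehicle. Data are mean ± SEM. EC50 is reported with a 95% confidence interval.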

A short description of data set [5]: Genotoxicity in Salmonella typhimurium TA1537 by Ames test. Conditions: salmonella enterica subsp. enterica serovar typhimurium. The data set is classed as toxicity. An outline of the steps: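 Ames test in Salmonella strains TA98, TA100, TA1535 and TA1537, run with and without aroclor-induced rat liver S9 plus NADPH.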
The target in data set [6] is Solute carrier family 22 member 2 (Homo sapiens, UniProt O15244). Description: Inhibition of human SLC22A2 expressed in HEK293 cells in presence of para-aminohippuric acid/metformin. The format is cell-based.
Chain of Solute carrier family 22 member 2 (O15244 whole entry): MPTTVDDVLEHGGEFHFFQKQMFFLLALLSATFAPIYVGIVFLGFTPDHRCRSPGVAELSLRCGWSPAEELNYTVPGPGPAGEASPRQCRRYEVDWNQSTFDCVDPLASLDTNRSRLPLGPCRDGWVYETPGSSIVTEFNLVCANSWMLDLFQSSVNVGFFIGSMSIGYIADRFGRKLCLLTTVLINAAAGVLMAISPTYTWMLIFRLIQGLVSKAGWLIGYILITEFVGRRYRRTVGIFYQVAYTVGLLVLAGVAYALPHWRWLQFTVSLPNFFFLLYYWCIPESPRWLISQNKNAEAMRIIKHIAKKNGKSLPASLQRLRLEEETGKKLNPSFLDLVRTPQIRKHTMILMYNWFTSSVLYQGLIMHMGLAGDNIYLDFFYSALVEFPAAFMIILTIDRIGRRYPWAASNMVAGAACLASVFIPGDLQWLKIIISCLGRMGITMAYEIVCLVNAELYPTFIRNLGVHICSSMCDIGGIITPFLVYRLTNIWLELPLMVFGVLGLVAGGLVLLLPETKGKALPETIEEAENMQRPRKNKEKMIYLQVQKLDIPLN
Data set [7] in a line: Induction of CYP3A4 mRNA expression in human hepatocytes at 0.5 to 200 uM. The format is ADME, cell-based, Hepatocyte. The settings on record: dose 0.5-200 µM. An outline of the steps: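 Individual human hepatocyte lots treated at 0.5–200 µM. Read-out is messenger RNA levels of CYP1A2 and CYP3A4.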
In the next data set the target is Cytochrome P450 2C8 (Homo sapiens, UniProt P10632). Description: inhibition of CYP2C8 in human liver microsomes. The format is ADME. (Microsomes from liver hold many membrane-bound enzymes, among them those of drug oxidation.)
Chain of Cytochrome P450 2C8 (P10632 whole entry): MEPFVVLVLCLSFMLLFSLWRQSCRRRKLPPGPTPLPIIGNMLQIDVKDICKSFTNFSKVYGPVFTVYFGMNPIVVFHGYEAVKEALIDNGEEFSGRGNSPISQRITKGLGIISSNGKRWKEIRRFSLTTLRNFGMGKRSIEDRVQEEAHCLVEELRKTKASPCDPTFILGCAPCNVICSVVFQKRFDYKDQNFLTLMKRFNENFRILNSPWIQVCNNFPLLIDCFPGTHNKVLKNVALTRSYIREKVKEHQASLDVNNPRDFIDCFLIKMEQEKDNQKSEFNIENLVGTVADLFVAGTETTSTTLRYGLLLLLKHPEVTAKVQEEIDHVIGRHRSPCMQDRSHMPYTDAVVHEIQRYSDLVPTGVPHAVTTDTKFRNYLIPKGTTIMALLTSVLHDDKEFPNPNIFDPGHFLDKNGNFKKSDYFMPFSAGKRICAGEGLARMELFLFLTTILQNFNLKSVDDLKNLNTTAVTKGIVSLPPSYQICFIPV
For data set [8], the target named is UDP-glucuronosyltransferase 1A4 (Homo sapiens, UniProt P22310). Description: Inhibition of UGT1A4 in human liver microsomes incubated for 30 mins in presence of UDPGA by LC-MS/MS analysis. The data set is classed as ADME.
Chain of UDP-glucuronosyltransferase 1A4 (P22310 whole entry): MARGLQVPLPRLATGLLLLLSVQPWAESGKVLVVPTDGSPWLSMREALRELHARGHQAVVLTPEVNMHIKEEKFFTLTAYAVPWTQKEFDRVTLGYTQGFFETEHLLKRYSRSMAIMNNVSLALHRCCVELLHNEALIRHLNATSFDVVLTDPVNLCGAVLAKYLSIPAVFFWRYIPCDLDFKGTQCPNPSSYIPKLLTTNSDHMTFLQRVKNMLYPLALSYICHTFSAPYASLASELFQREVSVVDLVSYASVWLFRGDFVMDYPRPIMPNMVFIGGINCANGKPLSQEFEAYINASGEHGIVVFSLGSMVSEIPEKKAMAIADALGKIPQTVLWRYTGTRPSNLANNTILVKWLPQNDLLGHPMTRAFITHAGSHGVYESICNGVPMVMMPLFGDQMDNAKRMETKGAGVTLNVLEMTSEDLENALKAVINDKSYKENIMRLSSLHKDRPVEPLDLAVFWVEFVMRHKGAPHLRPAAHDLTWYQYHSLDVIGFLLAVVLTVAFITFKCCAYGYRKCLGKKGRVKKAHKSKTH
In a further data set the target is NTCP (Homo sapiens, UniProt Q14973). Description: Substrate activity at human NTCP stably expressed in HEK293 cells assessed as ratio of total to passive cellular uptake at 1 uM incubated for 0.5 to 4 mins by LC/MS-MS analysis. The format is cell-based. The settings on record: HEK293 cells stably expressing human NTCP, time 0.5-4 min. The essentials:
(§2)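 HEK293 cells stably transfected with the transporter, plus wild-type cells, grown to confluence in DMEM with 10% heat-inactivated FBS and 5 µg/mL blasticidin. Washed with HBSS/20 mM HEPES, pH 7.4, then incubated with compound at 37 °C for 0.5–4.0 min. Cells washed ice-cold, lysed in MeOH for LC-MS/MS, uptake normalized to BCA protein. Ratio = transfected/wild-type uptake, averaged over time points.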

A further data set concerns the target OATP2B1 (Homo sapiens, UniProt O94956). Nature of the data set: Substrate activity at human OATP2B1 stably expressed in HEK293 cells assessed as ratio of total to passive cellular uptake at 1 uM incubated for 0.5 to 4 mins by LC/MS-MS analysis. The data set is classed as cell-based. The settings on record: HEK293 cells stably expressing human OATP2B1, time 0.5-4 min. An outline of the steps: as §2

The target in a further data set is Acetyl-CoA carboxylase 2 (Homo sapiens, UniProt O00763). Nature of the data set: Uncompetitive inhibition of human ACC2 incubated for 15 mins in presence of ATP by Line weaver-Burk plot analysis. The essentials: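 Radioenzymatic assay with purified ACC isozymes, measuring [14C]-bicarbonate incorporation into [14C]-malonyl-CoA. Mode of inhibition taken from substrate concentration-dependence experiments varying ATP or carbonate. IC50 dose-response run at saturating ATP.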
Chain of Acetyl-CoA carboxylase 2 (O00763 whole entry): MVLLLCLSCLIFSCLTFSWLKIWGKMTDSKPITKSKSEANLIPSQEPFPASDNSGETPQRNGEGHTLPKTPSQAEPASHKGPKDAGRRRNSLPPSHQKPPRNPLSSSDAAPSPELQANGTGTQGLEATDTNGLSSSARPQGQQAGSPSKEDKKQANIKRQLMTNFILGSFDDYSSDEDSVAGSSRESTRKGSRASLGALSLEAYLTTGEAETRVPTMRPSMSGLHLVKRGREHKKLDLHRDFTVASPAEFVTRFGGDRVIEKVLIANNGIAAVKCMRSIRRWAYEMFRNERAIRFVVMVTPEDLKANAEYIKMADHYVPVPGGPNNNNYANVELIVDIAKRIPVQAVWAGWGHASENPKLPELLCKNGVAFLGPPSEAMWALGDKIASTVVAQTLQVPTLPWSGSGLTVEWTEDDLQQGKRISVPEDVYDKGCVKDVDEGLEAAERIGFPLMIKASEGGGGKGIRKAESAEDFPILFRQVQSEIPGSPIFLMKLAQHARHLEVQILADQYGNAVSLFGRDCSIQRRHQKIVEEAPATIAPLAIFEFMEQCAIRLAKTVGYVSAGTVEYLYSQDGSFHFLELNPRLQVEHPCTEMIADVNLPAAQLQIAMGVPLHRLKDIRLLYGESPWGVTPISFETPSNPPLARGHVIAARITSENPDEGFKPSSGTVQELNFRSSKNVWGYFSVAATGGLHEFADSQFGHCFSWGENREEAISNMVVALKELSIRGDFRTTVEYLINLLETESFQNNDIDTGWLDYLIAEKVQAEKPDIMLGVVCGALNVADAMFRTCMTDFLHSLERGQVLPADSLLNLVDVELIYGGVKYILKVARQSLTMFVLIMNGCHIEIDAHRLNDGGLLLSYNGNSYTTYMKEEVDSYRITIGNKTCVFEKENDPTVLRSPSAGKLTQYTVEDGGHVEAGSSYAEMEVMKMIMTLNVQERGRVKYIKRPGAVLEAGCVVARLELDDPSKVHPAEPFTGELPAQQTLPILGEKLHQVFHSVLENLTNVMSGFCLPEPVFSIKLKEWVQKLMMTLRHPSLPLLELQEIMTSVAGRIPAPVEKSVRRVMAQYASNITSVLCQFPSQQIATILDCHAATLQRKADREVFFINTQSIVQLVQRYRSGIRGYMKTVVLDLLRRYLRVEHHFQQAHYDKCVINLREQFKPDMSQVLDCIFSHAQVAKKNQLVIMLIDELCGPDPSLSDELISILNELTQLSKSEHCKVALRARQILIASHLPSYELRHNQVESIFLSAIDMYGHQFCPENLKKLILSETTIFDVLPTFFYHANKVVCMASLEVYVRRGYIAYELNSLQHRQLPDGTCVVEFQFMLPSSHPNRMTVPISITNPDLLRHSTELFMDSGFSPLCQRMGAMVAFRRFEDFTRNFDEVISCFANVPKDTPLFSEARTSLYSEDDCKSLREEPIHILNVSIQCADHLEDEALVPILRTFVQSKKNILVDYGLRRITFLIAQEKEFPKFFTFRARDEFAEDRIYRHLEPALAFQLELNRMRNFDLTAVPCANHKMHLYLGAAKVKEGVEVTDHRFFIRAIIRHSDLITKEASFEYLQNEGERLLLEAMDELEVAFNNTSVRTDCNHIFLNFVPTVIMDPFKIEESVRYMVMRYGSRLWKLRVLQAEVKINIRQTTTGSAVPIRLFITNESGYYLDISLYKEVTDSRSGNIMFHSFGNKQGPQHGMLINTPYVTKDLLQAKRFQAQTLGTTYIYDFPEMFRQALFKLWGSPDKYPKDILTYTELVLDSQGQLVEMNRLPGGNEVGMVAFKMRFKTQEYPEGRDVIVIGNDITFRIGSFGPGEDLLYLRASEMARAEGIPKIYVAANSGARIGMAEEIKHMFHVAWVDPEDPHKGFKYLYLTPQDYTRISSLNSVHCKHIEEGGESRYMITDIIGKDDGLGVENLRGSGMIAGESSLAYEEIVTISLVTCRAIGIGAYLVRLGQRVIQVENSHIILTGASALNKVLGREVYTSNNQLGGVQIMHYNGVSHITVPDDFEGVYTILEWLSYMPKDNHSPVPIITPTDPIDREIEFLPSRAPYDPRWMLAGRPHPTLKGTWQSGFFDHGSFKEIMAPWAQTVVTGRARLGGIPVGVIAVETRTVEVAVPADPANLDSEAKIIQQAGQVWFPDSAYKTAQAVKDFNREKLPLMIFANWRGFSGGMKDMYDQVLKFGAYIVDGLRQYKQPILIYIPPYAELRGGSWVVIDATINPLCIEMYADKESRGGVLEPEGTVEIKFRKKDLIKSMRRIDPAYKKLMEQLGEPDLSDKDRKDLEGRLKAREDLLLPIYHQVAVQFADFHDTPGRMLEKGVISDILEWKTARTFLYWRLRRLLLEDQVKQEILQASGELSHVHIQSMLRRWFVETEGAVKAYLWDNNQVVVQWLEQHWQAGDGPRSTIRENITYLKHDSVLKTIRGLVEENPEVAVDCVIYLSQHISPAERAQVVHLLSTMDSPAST

Data set [9] is described as follows: Thermodynamic solubility of the compound at pH 6.5 after 24 hrs. The data set is classed as physicochemical. Conditions: buffer, read-out: Therm_solubility.
Data set [10] is described as follows: Apparent volume of distribution at steady state in cynomolgus monkey plasma at 1 mg/kg, iv and measured up to 72 hrs by LC/MS-MS analysis. The settings on record: read-out: Vdss(app). The format is ADME, organism-based, Macaca fascicularis. The essentials:
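Cynomolgus monkeys dosed 1 mg/kg IV as the tris salt in 2% N-methylpyrrolidone/98% sulfobutylether-β-cyclodextrin (12.5%) in 50 mM TRIS, pH 8.0, or PO as the tris salt. Plasma was analysed by LC-MS/MS, n = 2. CL = IV dose/AUC; Vss = dose/(AUC × elimination rate constant); Cmax taken from observed data.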

The target of another data set is T1, OATP1B1 (Homo sapiens, UniProt Q9Y6L6).
T1 sequence (Q9Y6L6 whole entry): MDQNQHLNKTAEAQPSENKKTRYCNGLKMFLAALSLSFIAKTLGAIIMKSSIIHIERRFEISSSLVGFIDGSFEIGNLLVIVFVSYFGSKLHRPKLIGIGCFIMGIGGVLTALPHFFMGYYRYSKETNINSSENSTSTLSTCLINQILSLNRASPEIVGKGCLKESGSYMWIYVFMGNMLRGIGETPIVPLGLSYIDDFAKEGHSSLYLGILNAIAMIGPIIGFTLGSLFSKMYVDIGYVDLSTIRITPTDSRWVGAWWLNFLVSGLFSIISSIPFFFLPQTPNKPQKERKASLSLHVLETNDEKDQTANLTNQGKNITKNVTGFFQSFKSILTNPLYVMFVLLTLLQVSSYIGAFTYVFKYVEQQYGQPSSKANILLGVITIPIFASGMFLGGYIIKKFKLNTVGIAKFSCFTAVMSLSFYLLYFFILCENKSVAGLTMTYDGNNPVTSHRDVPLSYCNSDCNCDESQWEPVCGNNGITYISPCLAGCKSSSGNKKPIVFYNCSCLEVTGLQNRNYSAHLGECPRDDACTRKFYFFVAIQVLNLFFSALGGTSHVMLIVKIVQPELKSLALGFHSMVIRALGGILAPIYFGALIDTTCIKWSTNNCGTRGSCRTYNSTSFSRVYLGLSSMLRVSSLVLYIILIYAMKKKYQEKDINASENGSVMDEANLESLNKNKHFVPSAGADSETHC
Description: Substrate activity at human OATP1B1 stably expressed in HEK293 cells assessed as ratio of total to passive cellular uptake at 1 to 3 uM incubated for 0.5 to 4 mins by LC/MS-MS analysis. The format is ADME, cell-based. The settings on record: HEK293 cells stably expressing human OATP1B1, dose 1-3 µM, time 0.5-4 min. An outline of the steps: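 Stably transfected HEK293 cells and wild-type parental cells, cultured to confluency in DMEM with 10% heat-inactivated FBS and 5 µg/mL blasticidin. Uptake at 1–3 µM in HBSS/20 mM HEPES pH 7.4, 37 °C, 0.5–4.0 min. Cells washed in ice-cold buffer, lysed in MeOH, quantified by LC-MS/MS and normalized to protein. Ratio is transfected/parental uptake; >2 denotes substrate.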

In brackets after ≈: the same amount, converted by molar mass. Where only a bound is given, the exact number is not on record here.

Chain of NTCP (Q14973 whole entry): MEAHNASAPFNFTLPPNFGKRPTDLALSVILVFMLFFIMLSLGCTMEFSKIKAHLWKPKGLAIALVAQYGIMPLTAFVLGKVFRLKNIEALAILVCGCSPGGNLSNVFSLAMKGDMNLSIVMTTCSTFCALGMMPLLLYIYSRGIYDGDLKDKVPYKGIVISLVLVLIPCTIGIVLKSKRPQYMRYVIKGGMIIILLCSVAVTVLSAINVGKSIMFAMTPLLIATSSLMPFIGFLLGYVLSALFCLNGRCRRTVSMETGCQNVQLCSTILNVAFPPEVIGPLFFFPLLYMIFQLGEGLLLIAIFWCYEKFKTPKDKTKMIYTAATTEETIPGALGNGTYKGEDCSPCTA
Chain of OATP2B1 (O94956 whole entry): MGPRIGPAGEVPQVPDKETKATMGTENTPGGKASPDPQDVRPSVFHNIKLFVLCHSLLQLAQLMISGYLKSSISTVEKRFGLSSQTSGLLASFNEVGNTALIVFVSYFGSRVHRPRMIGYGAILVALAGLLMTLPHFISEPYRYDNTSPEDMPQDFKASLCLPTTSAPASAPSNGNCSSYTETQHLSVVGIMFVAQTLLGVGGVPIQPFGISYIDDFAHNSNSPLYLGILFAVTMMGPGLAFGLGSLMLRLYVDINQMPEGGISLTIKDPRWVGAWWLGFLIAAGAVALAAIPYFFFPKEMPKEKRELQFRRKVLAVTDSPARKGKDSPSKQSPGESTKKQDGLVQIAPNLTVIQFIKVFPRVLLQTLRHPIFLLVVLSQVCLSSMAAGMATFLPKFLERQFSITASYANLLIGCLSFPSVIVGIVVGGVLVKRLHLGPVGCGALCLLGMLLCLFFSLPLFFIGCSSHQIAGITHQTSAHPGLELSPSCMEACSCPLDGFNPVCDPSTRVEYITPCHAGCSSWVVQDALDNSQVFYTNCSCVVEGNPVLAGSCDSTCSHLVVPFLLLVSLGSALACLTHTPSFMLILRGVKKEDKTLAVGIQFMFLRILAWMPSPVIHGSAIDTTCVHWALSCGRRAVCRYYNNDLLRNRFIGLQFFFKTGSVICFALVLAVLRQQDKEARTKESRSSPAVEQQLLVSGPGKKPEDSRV

Consider `COc1cc(C(=O)N2CCC3(CC2)CC(=O)c2nn(C(C)(C)C)cc2O3)cc(-c2ccc(C(=O)O)cc2)n1`, for which, in data set [1], the concentration at 6 h was determined as 38100 ng/mL.
In the case of `COc1cc(C(=O)N2CCC3(CC2)CC(=O)c2c(cnn2C(C)C)C3)cc(-c2ccc(C(=O)O)cc2)n1` [CLESACOSTAT], the Activity in the data set with Rattus norvegicus [2] is 30%; with Rattus norvegicus [3] it was 30%; in data set [5] it was “Non-Toxic”; in data set [7] it was “Not Active”. Further, the inhibition in vivo – broadly, the drop in the measured response relative to a control, in per cent – at 300 mg/kg in data set [4] came to 82%. For the same compound, the half-maximal inhibitory concentration (IC50) – broadly, the concentration needed to halve the response being measured – is over 30 µM in [6], over 50 µM on Cytochrome P450 2C8, over 20 µM in [8] and 0.00866 µM on Acetyl-CoA carboxylase 2. For the same compound, the uptake ratio at 1 µM on NTCP came to 3.2; at OATP2B1, 7. Besides, the solubility thermodynamic at 24 h in data set [9] is 36 µM (≈ 18.1 µg/mL). The Vd in data set [10] was 0.49 L/kg. Also, the uptake ratio at up to 3 µM at OATP1B1 was found to be 3.5.
